Results published in publication PMC3889329 (Diabetes Therapy, 2013).

What was measured:
Assay type in all cases: in vivo, human
[1] = system: patients with type 2 diabetes mellitus; experiment: Safety and tolerability; settings: for Diarrhea / Headache / Hypoglycemia / Patients with any AE / Pruritus: N = 9
Method in brief: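 This was a double-blind, multiple rising dose trial with patients randomized 3:1 to active or placebo per dose group. Oral dosing was once daily: a single dose on day 1, then days 3–9. Adverse events were recorded, and relatedness was investigator-defined. Hypoglycemia was defined as blood glucose <3.5 mmol/L. An end-of-study examination was done on days 15–21. Analysis was descriptive, randomized set (n = 48).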

[2] = system: patients with type 2 diabetes mellitus; experiment: Laboratory electrolyte and lipid measurements; settings: normalized to a standard reference range
[3] = system: patients with type 2 diabetes mellitus; experiment: Urine volume and micturition frequency; settings: 2.5 mg qd
Method in brief: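 Urine volume and micturition frequency were recorded under controlled fluid intake, with oral once-daily dosing of test compound or placebo taken with 240 mL water. Dosing was a single dose on day 1, then days 3–9. Placebo was given within each dose group at a 3:1 active:placebo randomization.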

OC[C@H]1O[C@@H](c2ccc(Cl)c(Cc3ccc(O[C@H]4CCOC4)cc3)c2)[C@H](O)[C@@H](O)[C@@H]1O [Empagliflozin]
Diarrhea ([1]; 2.5 mg qd): 2 (22.2) n (%) | Headache ([1]; 2.5 mg qd): 0 n (%) | Hypoglycemia ([1]; 2.5 mg qd): 0 n (%) | Patients with any AE ([1]; 2.5 mg qd): 6 (66.7) n (%) | Pruritus ([1]; 2.5 mg qd): 1 (11.1) n (%) | Diarrhea ([1]; 10 mg qd): 0 n (%) | Headache ([1]; 10 mg qd): 1 (11.1) n (%) | Hypoglycemia ([1]; 10 mg qd): 2 (22.2) n (%) | Patients with any AE ([1]; 10 mg qd): 5 (55.6) n (%) | Pruritus ([1]; 10 mg qd): 0 n (%) | Diarrhea ([1]; 25 mg qd): 0 n (%) | Headache ([1]; 25 mg qd): 2 (22.2) n (%) | Hypoglycemia ([1]; 25 mg qd): 1 (11.1) n (%) | Patients with any AE ([1]; 25 mg qd): 5 (55.6) n (%) | Pruritus ([1]; 25 mg qd): 1 (11.1) n (%) | Diarrhea ([1]; 100 mg qd): 0 n (%) | Headache ([1]; 100 mg qd): 0 n (%) | Hypoglycemia ([1]; 100 mg qd): 0 n (%) | Patients with any AE ([1]; 100 mg qd): 3 (33.3) n (%) | Pruritus ([1]; 100 mg qd): 0 n (%) | Frequency of AEs ([1]; all patients receiving empagliflozin): 52.8% | Patients with hypoglycemic events (blood glucose <3.5 mmol/L) ([1]; all within 5 h of OGTT administration, moderate intensity): Three | Patients with AE leading to discontinuation of study treatment ([1]; cellulitis, moderate intensity, not believed related to study medication): 1 patient | Tolerability ([1]; multiple once-daily oral doses 2.5–100 mg): well tolerated | Fatalities or serious AEs ([1]; treatment period): no fatalities or serious AEs | Urinary tract or genital tract infections ([1]; treatment period): No urinary tract or genital tract infections were reported | Calcium, mean (SD), last value on treatment ([2]; 2.5 mg qd): 2.3 (0.1) mmol/l | HDL-cholesterol, mean (SD), last value on treatment ([2]; 2.5 mg qd): 16 (18) mg/dL | Potassium, mean (SD), last value on treatment ([2]; 2.5 mg qd): 4.2 (0.3) mmol/l | Sodium, mean (SD), last value on treatment ([2]; 2.5 mg qd): 140 (2) mmol/l | Total cholesterol, mean (SD), last value on treatment ([2]; 2.5 mg qd): 175 (11) mg/dL | Triglycerides, mean (SD), last value on treatment ([2]; 2.5 mg qd): 171 (65) mg/dL | HDL-cholesterol, mean (SD), last value on treatment ([2]; 10 mg qd, N = 8): 31 (18) mg/dL | Calcium, mean (SD), last value on treatment ([2]; 10 mg qd): 2.3 (0.1) mmol/l | Potassium, mean (SD), last value on treatment ([2]; 10 mg qd): 4.4 (0.3) mmol/l | Sodium, mean (SD), last value on treatment ([2]; 10 mg qd): 140 (1) mmol/l | Total cholesterol, mean (SD), last value on treatment ([2]; 10 mg qd): 171 (25) mg/dL | Triglycerides, mean (SD), last value on treatment ([2]; 10 mg qd): 114 (42) mg/dL | Calcium, mean (SD), last value on treatment ([2]; 25 mg qd): 2.3 (0.1) mmol/l | HDL-cholesterol, mean (SD), last value on treatment ([2]; 25 mg qd): 41 (17) mg/dL | Potassium, mean (SD), last value on treatment ([2]; 25 mg qd): 4.1 (0.3) mmol/l | Sodium, mean (SD), last value on treatment ([2]; 25 mg qd): 139 (2) mmol/l | Total cholesterol, mean (SD), last value on treatment ([2]; 25 mg qd): 174 (13) mg/dL | Triglycerides, mean (SD), last value on treatment ([2]; 25 mg qd): 89 (26) mg/dL | Calcium, mean (SD), last value on treatment ([2]; 100 mg qd): 2.3 (0.1) mmol/l | HDL-cholesterol, mean (SD), last value on treatment ([2]; 100 mg qd): 37 (18) mg/dL | Potassium, mean (SD), last value on treatment ([2]; 100 mg qd): 4.5 (0.3) mmol/l | Sodium, mean (SD), last value on treatment ([2]; 100 mg qd): 139 (2) mmol/l | Total cholesterol, mean (SD), last value on treatment ([2]; 100 mg qd): 174 (11) mg/dL | Triglycerides, mean (SD), last value on treatment ([2]; 100 mg qd): 97 (27) mg/dL | Mean (SD) micturition day frequency ([3]; Day 1, day 07:00–18:59): 6.0 (1.2) | Mean (SD) micturition night frequency ([3]; Day 1, night 19:00–06:59): 3.7 (1.5) | Mean (SD) micturition day frequency ([3]; Day 8, day 07:00–18:59): 6.6 (1.8) | Mean (SD) micturition night frequency ([3]; Day 8, night 19:00–06:59): 3.7 (1.2) | Mean (SD) micturition day frequency ([3]; Day 9, day 07:00–18:59): 6.4 (1.9)
